Measurements reported in ChEMBL document CHEMBL1153737, “Synthesis and antiprotozoal activity of 4-arylcoumarins” (Eur J Med Chem, 2010).

Assays:
[1] = Selectivity index, ratio of IC50 for human THP1 cells to IC50 for Leishmania donovani MHOM/IN/80/DD8 amastigotes; assay type: toxicity, cell-based, THP-1; details: read-out: Ratio IC50
Method in brief: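 SI Ama computed as IC50 on THP1 cells divided by IC50 on intracellular L. donovani amastigotes, with amastigote IC50 taken from three independent experiments.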

THP-1 = assay: Cytotoxicity against human THP1 cells assessed as cell viability after 72 hrs by Alamar blue assay; assay type: cell-based; details: THP-1, 72 h
Leishmania donovani [2] = assay: Antileishmanial activity against Leishmania donovani MHOM/IN/80/DD8 amastigotes infected in human THP1 cells assessed as decrease of infected macrophages after 72 hrs by Giemsa staining; assay type: functional, organism-based; details: MHOM/IN/80/DD8, THP-1, 72 h
Method in brief: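 THP1 monocytes (10⁵ cells/ml) differentiated to adherent macrophages with phorbol myristate acetate in complete RPMI, 48 h at 37 °C, 6% CO₂. Infected with stationary-phase promastigotes at cell:parasite ratio 1/10 for 24 h, then washed four times. Compound dilutions added in duplicate chambers for 72 h at 37 °C. Cells methanol-fixed and Giemsa-stained. Amphotericin B and DMSO controls included.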

Plasmodium falciparum = assay: Antiplasmodial activity against multidrug-resistant Plasmodium falciparum W2 infected human erythrocytes after 48 hrs by flow cytometry; assay type: functional, organism-based; details: W2, 48 h
Leishmania donovani [3] = assay: Antileishmanial activity against Leishmania donovani MHOM/IN/80/DD8 promastigotes assessed as parasite viability after 48 hrs by Alamar blue assay; assay type: functional, organism-based; details: MHOM/IN/80/DD8, 48 h
Method in brief: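 Late log-phase promastigotes in complete RPMI (10% FCS, L-glutamine/penicillin–streptomycin) with 10% Alamar Blue and a range of compound concentrations, final DMSO <0.5%. Incubated 48 h at 27 °C. Viability read as Alamar Blue reduction by absorbance at 570 and 630 nm.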

[4] = Selectivity index, ratio of IC50 for human THP1 cells to IC50 for Plasmodium falciparum W2; assay type: toxicity, cell-based, THP-1; details: read-out: Ratio IC50

| SMILES | selectivity ratio [1] | IC50 (THP-1) [µM] | IC50 (Leishmania donovani [2]) [µM] | IC50 (Plasmodium falciparum) [µM] | IC50 (Leishmania donovani [3]) [µM] | selectivity ratio [4] |
| --- | --- | --- | --- | --- | --- | --- |
| COc1ccc(-c2cc(=O)oc3cc(OC)c(OC)cc23)cc1OC | > 265 | > 292 | 1.1 | > 117 | > 292 |  |
| COc1ccc(-c2cc(=O)oc3ccccc23)cc1OC | > 6.7 | > 176 | 26.4 | 12 | > 176 | > 14.7 |
| COc1ccc2oc(=O)cc(-c3ccc(OC)c(OC)c3)c2c1 | > 29.6 | > 160 | 5.4 | > 160 | > 160 |  |
| COc1cc2oc(=O)cc(-c3ccc(O)cc3)c2cc1OC |  | > 67 | > 67 | > 67 | > 67 |  |
| COc1cc(-c2cc(=O)oc3cc(OC)c(OC)cc23)ccc1O | > 4.5 | > 137 | 30.4 | 22.5 | 94.2 | > 6.1 |
| C[C@@H]1[C@H](O)[C@@H](C)/C=C/C=C/C=C/C=C/C=C/C=C/C=C/[C@H](O[C@@H]2O[C@H](C)[C@@H](O)[C@H](N)[C@@H]2O)C[C@@H]2O[C@](O)(C[C@@H](O)C[C@@H](O)[C@H](O)CC[C@@H](O)C[C@@H](O)CC(=O)O[C@H]1C)C[C@H](O)[C@H]2C(=O)O [AMPHOTERICIN B] | 140 | 14 | 0.1 |  |  |  |
| COc1ccc(-c2cc(=O)oc3cc(OC)c(OC)c(OC)c23)cc1OC | 18.1 | 78 | 4.3 | 25.8 | > 78 | 3 |
| COc1ccc2c(-c3ccc(OC)c(OC)c3)cc(=O)oc2c1 |  | 64 | > 25 | 64 | 25.6 | 1 |
